≈ marks a conversion by molar mass, not a printed value.
How the values were obtained:
[1] = tested on: Escherichia coli; experiment: Antibacterial activity against Escherichia coli ATCC 35218 after 24 hrs by MTT assay; format: functional; settings: ATCC 35218, 24 h
Method in brief: (§1)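 LB medium, inocula of about 10⁵ cfu/mL in 96-well plates against serially diluted compounds (DMSO stock diluted in 50% v/v DMSO/PBS), 37 °C for 24 h. Read-out: PBS containing 2 mg/mL MTT added for 4–5 h at room temperature, wells emptied, solubilizer added for 12 h at room temperature, then OD at 550 nm. MIC₅₀ from this colorimetric read.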

[2] = tested on: Staphylococcus aureus; experiment: Antibacterial activity against Staphylococcus aureus ATCC 25923 after 24 hrs by MTT assay; format: functional; settings: ATCC 25923, 24 h; method in brief: as §1
[3] = tested on: Bacillus subtilis; experiment: Antibacterial activity against Bacillus subtilis ATCC 6633 after 24 hrs by MTT assay; format: functional; settings: ATCC 6633, 24 h; method in brief: as §1
[4] = Inhibition of Staphylococcus aureus TyrRS assessed as inhibition of [3H]tyrosine incorporation after 10 mins by liquid scintillation counting
[5] = tested on: Candida albicans; experiment: Antifungal activity against Candida albicans ATCC 10231 after 48 hrs by MTT assay; settings: ATCC 10231, 48 h

## O=C1OCC(Nc2ccccc2Cl)=C1c1ccccc1
[1]
  MIC50: > 50 µg/mL
[2]
  MIC50: > 50 µg/mL
[3]
  MIC50: > 50 µg/mL
[4]
  IC50: 89.9 µM
[5]
  MIC50: > 50 µg/mL

## O=C1OCC(Nc2cccc(Cl)c2)=C1c1ccccc1
[1]
  MIC50: > 50 µg/mL
[2]
  MIC50: 32.1 µg/mL (≈ 112 µM)
[3]
  MIC50: > 50 µg/mL
[4]
  IC50: 20.8 µM
[5]
  MIC50: 41.8 µg/mL (≈ 146 µM)

## O=C1OCC(Nc2ccccc2[N+](=O)[O-])=C1c1ccccc1
[1]
  MIC50: > 50 µg/mL
[2]
  MIC50: > 50 µg/mL
[3]
  MIC50: > 50 µg/mL
[4]
  IC50: > 100 µM
[5]
  MIC50: > 50 µg/mL

## O=C1OCC(Nc2cccc([N+](=O)[O-])c2)=C1c1ccccc1
[1]
  MIC50: > 50 µg/mL
[2]
  MIC50: > 50 µg/mL
[3]
  MIC50: > 50 µg/mL
[4]
  IC50: 44.6 µM
[5]
  MIC50: > 50 µg/mL

## O=C1OCC(Nc2cc(Br)cc(Br)c2)=C1c1ccc(F)cc1
[1]
  MIC50: > 50 µg/mL
[2]
  MIC50: 10.2 µg/mL (≈ 23.9 µM)
[3]
  MIC50: 38.6 µg/mL (≈ 90.4 µM)
[4]
  IC50: 9.2 µM
[5]
  MIC50: 28.6 µg/mL (≈ 67 µM)

## O=C1OCC(Nc2cccc(Cl)c2)=C1c1ccc(Cl)cc1
[1]
  MIC50: > 50 µg/mL
[2]
  MIC50: 3.3 µg/mL (≈ 10.3 µM)
[3]
  MIC50: 10.9 µg/mL (≈ 34 µM)
[4]
  IC50: 2.4 µM
[5]
  MIC50: 9.7 µg/mL (≈ 30.3 µM)

## O=C1OCC(Nc2ccccc2)=C1c1ccc(Br)cc1
[1]
  MIC50: > 50 µg/mL
[2]
  MIC50: 27.8 µg/mL (≈ 84.2 µM)
[3]
  MIC50: 41.7 µg/mL (≈ 126 µM)
[4]
  IC50: 16.6 µM
[5]
  MIC50: 37.5 µg/mL (≈ 114 µM)

## O=C1OCC(Nc2ccccn2)=C1c1ccc(Br)cc1
[1]
  MIC50: > 50 µg/mL
[2]
  MIC50: 39 µg/mL (≈ 118 µM)
[3]
  MIC50: > 50 µg/mL
[4]
  IC50: 25.6 µM
[5]
  MIC50: > 50 µg/mL

## CN(C1=C(c2ccc(Br)cc2)C(=O)OC1)c1ccccc1
[1]
  MIC50: > 50 µg/mL
[2]
  MIC50: 45.8 µg/mL (≈ 133 µM)
[3]
  MIC50: > 50 µg/mL
[4]
  IC50: 29.4 µM
[5]
  MIC50: > 50 µg/mL

## O=C1OCC(Nc2ccccc2Cl)=C1c1ccc(Br)cc1
[1]
  MIC50: > 50 µg/mL
[2]
  MIC50: 34.6 µg/mL (≈ 94.9 µM)
[3]
  MIC50: > 50 µg/mL
[4]
  IC50: 21 µM
[5]
  MIC50: 49.3 µg/mL (≈ 135 µM)

## O=C1OCC(Nc2cccc(Cl)c2)=C1c1ccc(Br)cc1
[1]
  MIC50: > 50 µg/mL
[2]
  MIC50: 2.5 µg/mL (≈ 6.86 µM)
[3]
  MIC50: 11.3 µg/mL (≈ 31 µM)
[4]
  IC50: 1.7 µM
[5]
  MIC50: 9 µg/mL (≈ 24.7 µM)

## O=C1OCC(Nc2ccc(Cl)cc2)=C1c1ccc(Br)cc1
[1]
  MIC50: > 50 µg/mL
[2]
  MIC50: 12.6 µg/mL (≈ 34.6 µM)
[3]
  MIC50: > 50 µg/mL
[4]
  IC50: 15.2 µM
[5]
  MIC50: 25.7 µg/mL (≈ 70.5 µM)

## O=C1OCC(Nc2ccc(Br)cc2)=C1c1ccc(Br)cc1
[1]
  MIC50: > 50 µg/mL
[2]
  MIC50: 23.1 µg/mL (≈ 56.5 µM)
[3]
  MIC50: > 50 µg/mL
[4]
  IC50: 11.4 µM
[5]
  MIC50: 41.8 µg/mL (≈ 102 µM)

## O=C1OCC(Nc2ccccc2[N+](=O)[O-])=C1c1ccc(Br)cc1
[1]
  MIC50: > 50 µg/mL
[2]
  MIC50: > 50 µg/mL
[3]
  MIC50: > 50 µg/mL
[4]
  IC50: 67.3 µM
[5]
  MIC50: > 50 µg/mL

## O=C1OCC(Nc2cccc([N+](=O)[O-])c2)=C1c1ccc(Br)cc1
[1]
  MIC50: > 50 µg/mL
[2]
  MIC50: 10.8 µg/mL (≈ 28.8 µM)
[3]
  MIC50: 28.6 µg/mL (≈ 76.2 µM)
[4]
  IC50: 10.3 µM
[5]
  MIC50: 26.3 µg/mL (≈ 70.1 µM)

## O=C1OCC(Nc2ccc([N+](=O)[O-])cc2)=C1c1ccc(Br)cc1
[1]
  MIC50: > 50 µg/mL
[2]
  MIC50: > 50 µg/mL
[3]
  MIC50: > 50 µg/mL
[4]
  IC50: 63.3 µM
[5]
  MIC50: > 50 µg/mL

## O=C1OCC(Nc2cccc(O)c2)=C1c1ccc(Br)cc1
[1]
  MIC50: > 50 µg/mL
[2]
  MIC50: 25.2 µg/mL (≈ 72.8 µM)
[3]
  MIC50: > 50 µg/mL
[4]
  IC50: 15.4 µM
[5]
  MIC50: > 50 µg/mL

## O=C1OCC(Nc2ccc(O)cc2)=C1c1ccc(Br)cc1
[1]
  MIC50: > 50 µg/mL
[2]
  MIC50: > 50 µg/mL
[3]
  MIC50: > 50 µg/mL
[4]
  IC50: 85.2 µM
[5]
  MIC50: > 50 µg/mL

## COc1ccccc1NC1=C(c2ccc(Br)cc2)C(=O)OC1
[1]
  MIC50: > 50 µg/mL
[2]
  MIC50: > 50 µg/mL
[3]
  MIC50: > 50 µg/mL
[4]
  IC50: 36.8 µM
[5]
  MIC50: > 50 µg/mL

## COc1ccc(NC2=C(c3ccc(Br)cc3)C(=O)OC2)cc1
[1]
  MIC50: > 50 µg/mL
[2]
  MIC50: > 50 µg/mL
[3]
  MIC50: > 50 µg/mL
[4]
  IC50: 97.6 µM
[5]
  MIC50: > 50 µg/mL

## Cc1ccc(NC2=C(c3ccc(Br)cc3)C(=O)OC2)cc1
[1]
  MIC50: > 50 µg/mL
[2]
  MIC50: > 50 µg/mL
[3]
  MIC50: > 50 µg/mL
[4]
  IC50: > 100 µM
[5]
  MIC50: > 50 µg/mL

## O=C1OCC(Nc2cc(F)cc(F)c2)=C1c1ccc(Br)cc1
[1]
  MIC50: > 50 µg/mL
[2]
  MIC50: 7.1 µg/mL (≈ 19.4 µM)
[3]
  MIC50: 19.4 µg/mL (≈ 53 µM)
[4]
  IC50: 6.3 µM
[5]
  MIC50: 21.7 µg/mL (≈ 59.3 µM)

## O=C1OCC(Nc2cc(Cl)cc(Cl)c2)=C1c1ccc(Br)cc1
[1]
  MIC50: > 50 µg/mL
[2]
  MIC50: 0.42 µg/mL (≈ 1.05 µM)
[3]
  MIC50: 2.2 µg/mL (≈ 5.51 µM)
[4]
  IC50: 0.39 µM
[5]
  MIC50: 5.8 µg/mL (≈ 14.5 µM)

## O=C1OCC(Nc2cc(Br)cc(Br)c2)=C1c1ccc(Br)cc1
[1]
  MIC50: > 50 µg/mL
[2]
  MIC50: 23.5 µg/mL (≈ 48.2 µM)
[3]
  MIC50: > 50 µg/mL
[4]
  IC50: 13.6 µM
[5]
  MIC50: 49.2 µg/mL (≈ 101 µM)

## COc1cc(NC2=C(c3ccc(Br)cc3)C(=O)OC2)cc(OC)c1
[1]
  MIC50: > 50 µg/mL
[2]
  MIC50: > 50 µg/mL
[3]
  MIC50: > 50 µg/mL
[4]
  IC50: 17.5 µM
[5]
  MIC50: > 50 µg/mL

## O=C1OCC(Nc2ccccc2Cl)=C1c1cccc(Cl)c1
[1]
  MIC50: > 50 µg/mL
[2]
  MIC50: 21.5 µg/mL (≈ 67.2 µM)
[3]
  MIC50: 47.5 µg/mL (≈ 148 µM)
[4]
  IC50: 15.7 µM
[5]
  MIC50: 46.8 µg/mL (≈ 146 µM)

## O=C1OCC(Nc2cccc(Cl)c2)=C1c1cccc(Cl)c1
[1]
  MIC50: > 50 µg/mL
[2]
  MIC50: 4.6 µg/mL (≈ 14.4 µM)
[3]
  MIC50: 11.7 µg/mL (≈ 36.5 µM)
[4]
  IC50: 4.3 µM
[5]
  MIC50: 12.2 µg/mL (≈ 38.1 µM)

## O=C1OCC(Nc2ccccc2[N+](=O)[O-])=C1c1cccc(Cl)c1
[1]
  MIC50: > 50 µg/mL
[2]
  MIC50: > 50 µg/mL
[3]
  MIC50: > 50 µg/mL
[4]
  IC50: 49.7 µM
[5]
  MIC50: > 50 µg/mL

## COc1ccccc1NC1=C(c2cccc(Cl)c2)C(=O)OC1
[1]
  MIC50: > 50 µg/mL
[2]
  MIC50: 49.4 µg/mL (≈ 156 µM)
[3]
  MIC50: > 50 µg/mL
[4]
  IC50: 32.5 µM
[5]
  MIC50: > 50 µg/mL

## O=C1OCC(Nc2cc(Cl)cc(Cl)c2)=C1c1cccc(Cl)c1
[1]
  MIC50: > 50 µg/mL
[2]
  MIC50: 2.9 µg/mL (≈ 8.18 µM)
[3]
  MIC50: 13.4 µg/mL (≈ 37.8 µM)
[4]
  IC50: 2.9 µM
[5]
  MIC50: 10.1 µg/mL (≈ 28.5 µM)

## O=C1OCC(Nc2ccc(Br)cc2)=C1c1cccc(Br)c1
[1]
  MIC50: > 50 µg/mL
[2]
  MIC50: 6.5 µg/mL (≈ 15.9 µM)
[3]
  MIC50: 31.6 µg/mL (≈ 77.2 µM)
[4]
  IC50: 5.4 µM
[5]
  MIC50: 18.7 µg/mL (≈ 45.7 µM)

## O=C1OCC(Nc2cc(Cl)cc(Cl)c2)=C1c1cccc(Br)c1
[1]
  MIC50: > 50 µg/mL
[2]
  MIC50: 0.06 µg/mL (≈ 0.15 µM)
[3]
  MIC50: 1.2 µg/mL (≈ 3.01 µM)
[4]
  IC50: 0.09 µM
[5]
  MIC50: 5.4 µg/mL (≈ 13.5 µM)

## O=C1OCC(Nc2cc(Br)cc(Br)c2)=C1c1cccc(Br)c1
[1]
  MIC50: > 50 µg/mL
[2]
  MIC50: 2.3 µg/mL (≈ 4.71 µM)
[3]
  MIC50: 8.8 µg/mL (≈ 18 µM)
[4]
  IC50: 1.9 µM
[5]
  MIC50: 8.5 µg/mL (≈ 17.4 µM)

## COc1ccc(C2=C(Nc3cc(Cl)cc(Cl)c3)COC2=O)cc1
[1]
  MIC50: > 50 µg/mL
[2]
  MIC50: 1.8 µg/mL (≈ 5.14 µM)
[3]
  MIC50: 9.6 µg/mL (≈ 27.4 µM)
[4]
  IC50: 1.6 µM
[5]
  MIC50: 7.2 µg/mL (≈ 20.6 µM)

## O=C1OCC(Nc2cc(Cl)cc(Cl)c2)=C1c1ccc(O)cc1
[1]
  MIC50: > 50 µg/mL
[2]
  MIC50: 2.9 µg/mL (≈ 8.63 µM)
[3]
  MIC50: 9.8 µg/mL (≈ 29.2 µM)
[4]
  IC50: 3.5 µM
[5]
  MIC50: 10.2 µg/mL (≈ 30.3 µM)

## NC[C@H]1O[C@H](O[C@H]2[C@H](O)[C@@H](O[C@H]3O[C@H](CO)[C@@H](O)[C@H](N)[C@H]3O)[C@H](N)C[C@@H]2N)[C@H](O)[C@@H](O)[C@@H]1O [KANAMYCIN]
[2]
  MIC50: 1.1 µg/mL (≈ 2.27 µM)
[3]
  MIC50: 0.42 µg/mL (≈ 0.867 µM)

## CC(=O)N1CCN(c2ccc(OCC3COC(Cn4ccnc4)(c4ccc(Cl)cc4Cl)O3)cc2)CC1 (centres undefined) [KETOCONAZOLE]
[5]
  MIC50: 4.1 µg/mL (≈ 7.71 µM)

## CC1(C)S[C@@H]2[C@H](NC(=O)Cc3ccccc3)C(=O)N2[C@H]1C(=O)O [PENICILLIN G]
[1]
  MIC50: 2 µg/mL (≈ 5.98 µM)

— ChEMBL document CHEMBL1828597, “Tyrosyl-tRNA synthetase inhibitors as antibacterial agents: synthesis, molecular docking and structure-activity relationship analysis of 3-aryl-4-arylaminofuran-2(5H)-ones” (Eur J Med Chem, 2011)
